In ChEMBL document CHEMBL1139238, “Preparation of two sets of 5,6,7-trioxygenated dihydroflavonol derivatives as free radical scavengers and neuronal cell protectors to oxidative damage” (Bioorg Med Chem, 2009):
Calls of active or inactive are those of the source. No cut-off for these calls is given here.

How the values were obtained:
PC-12 [1] = assay: Cytoprotective activity against H2O2-induced cell death in rat PC12 cells assessed as increase in cell viability at 16 ug/ml preincubated 2 hrs before H2O2 challenge measured after 4 hrs by MTT assay relative to control; type: functional
In short: (§1)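 PC12 cells from Shanghai Institute of Cell Biology, grown at 37 °C in 5% CO2 in high-glucose DMEM with 10% heat-inactivated calf serum and penicillin/streptomycin. Cells seeded at 6×10^3/well and used 36 h later. Compound in DMSO diluted in medium, 2 h pretreatment, then 500 µM H2O2 (final) for 4 h. MTT (5 mg/mL) for 3 h, formazan dissolved in DMSO, read at 570 nm. Gain is %OD(drug)/OD(normal) minus %OD(DMSO)/OD(normal).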

PC-12 [2] = assay: Cytoprotective activity against H2O2-induced cell death in rat PC12 cells assessed as increase in cell viability at 8 ug/ml preincubated 2 hrs before H2O2 challenge measured after 4 hrs by MTT assay relative to control; type: functional; in short: as §1
[3] = target: Xanthine dehydrogenase/oxidase (Rattus norvegicus) (UniProt P22985); assay: Inhibition of xanthine oxidase assessed as formation of formazan after 2 hrs by spectrophotometry; parameters: concentration or dose not given beside the values
PC-12 [4] = assay: Cytoprotective activity against H2O2-induced cell death in rat PC12 cells assessed as increase in cell viability at 32 ug/ml preincubated 2 hrs before H2O2 challenge measured after 4 hrs by MTT assay relative to control; type: functional; in short: as §1
[5] = system: Radical scavenging activity; assay: Antioxidant activity assessed as DPPH free radical scavenging activity by spectrophotometry; type: functional
In short: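 DPPH (0.4 mg/mL) in methanol mixed with compounds (DMSO solutions) at various concentrations. Incubated 30 min at 37 °C, absorbance read at 517 nm. Methanolic DPPH alone serves as control; quercetin and vitamin C are the reference scavengers.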

Liver [6] = assay: tissue or blood; details: Rattus norvegicus, 1 h
[7] = Antioxidant activity assessed as superoxide radical scavenging activity by spectrophotometry; type: functional
In short: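 Superoxide generated by NADH (78 μM), nitroblue tetrazolium (50 μM) and phenazine methosulfate (5 μM) in 16 mM Tris–HCl, pH 8.0, with compounds at various concentrations. Read at 560 nm after 5 min at room temperature. Blanks lack phenazine methosulfate; quercetin and vitamin C are references.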

[8] = target: Xanthine dehydrogenase/oxidase (Rattus norvegicus) (UniProt P22985); assay: Inhibition of xanthine oxidase assessed as formation of formazan at 16 ug/ml after 2 hrs by spectrophotometry
PC-12 [9] = assay: Cytoprotective activity against H2O2-induced cell death in rat PC12 cells assessed as increase in cell viability preincubated 2 hrs before H2O2 challenge measured after 4 hrs by MTT assay; type: functional, cell-based
Liver [10] = assay: Antioxidant activity against FeSO4-induced lipid peroxidation in rat liver homogenate assessed as inhibition of malondialdehyde release at < 5 uM after 1 hr by thiobarbituric acid assay relative quercetin; type: functional, tissue-based
In short: (§2)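 Rat (Sprague-Dawley) liver homogenate in ice-cold PBS; peroxidation driven by FeSO4 (4 μM) plus vitamin C (50 μM). Compounds at 0.1–100 μM, 37 °C for 1 h in capped tubes. Then 20% TCA for 30 min at room temperature, followed by 0.1 M HCl and 1% TBA at 99 °C for 1 h. After centrifugation, MDA read at 532 nm. Quercetin is the standard; n = 3, means ± SD.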

Liver [11] = assay: Antioxidant activity against FeSO4-induced lipid peroxidation in rat liver homogenate assessed as inhibition of malondialdehyde release at 6 to 100 uM after 1 hr by thiobarbituric acid assay relative quercetin; type: functional, tissue-based; in short: as §2

Xanthine dehydrogenase/oxidase (Rattus norvegicus), sequence (P22985 whole entry, looked up): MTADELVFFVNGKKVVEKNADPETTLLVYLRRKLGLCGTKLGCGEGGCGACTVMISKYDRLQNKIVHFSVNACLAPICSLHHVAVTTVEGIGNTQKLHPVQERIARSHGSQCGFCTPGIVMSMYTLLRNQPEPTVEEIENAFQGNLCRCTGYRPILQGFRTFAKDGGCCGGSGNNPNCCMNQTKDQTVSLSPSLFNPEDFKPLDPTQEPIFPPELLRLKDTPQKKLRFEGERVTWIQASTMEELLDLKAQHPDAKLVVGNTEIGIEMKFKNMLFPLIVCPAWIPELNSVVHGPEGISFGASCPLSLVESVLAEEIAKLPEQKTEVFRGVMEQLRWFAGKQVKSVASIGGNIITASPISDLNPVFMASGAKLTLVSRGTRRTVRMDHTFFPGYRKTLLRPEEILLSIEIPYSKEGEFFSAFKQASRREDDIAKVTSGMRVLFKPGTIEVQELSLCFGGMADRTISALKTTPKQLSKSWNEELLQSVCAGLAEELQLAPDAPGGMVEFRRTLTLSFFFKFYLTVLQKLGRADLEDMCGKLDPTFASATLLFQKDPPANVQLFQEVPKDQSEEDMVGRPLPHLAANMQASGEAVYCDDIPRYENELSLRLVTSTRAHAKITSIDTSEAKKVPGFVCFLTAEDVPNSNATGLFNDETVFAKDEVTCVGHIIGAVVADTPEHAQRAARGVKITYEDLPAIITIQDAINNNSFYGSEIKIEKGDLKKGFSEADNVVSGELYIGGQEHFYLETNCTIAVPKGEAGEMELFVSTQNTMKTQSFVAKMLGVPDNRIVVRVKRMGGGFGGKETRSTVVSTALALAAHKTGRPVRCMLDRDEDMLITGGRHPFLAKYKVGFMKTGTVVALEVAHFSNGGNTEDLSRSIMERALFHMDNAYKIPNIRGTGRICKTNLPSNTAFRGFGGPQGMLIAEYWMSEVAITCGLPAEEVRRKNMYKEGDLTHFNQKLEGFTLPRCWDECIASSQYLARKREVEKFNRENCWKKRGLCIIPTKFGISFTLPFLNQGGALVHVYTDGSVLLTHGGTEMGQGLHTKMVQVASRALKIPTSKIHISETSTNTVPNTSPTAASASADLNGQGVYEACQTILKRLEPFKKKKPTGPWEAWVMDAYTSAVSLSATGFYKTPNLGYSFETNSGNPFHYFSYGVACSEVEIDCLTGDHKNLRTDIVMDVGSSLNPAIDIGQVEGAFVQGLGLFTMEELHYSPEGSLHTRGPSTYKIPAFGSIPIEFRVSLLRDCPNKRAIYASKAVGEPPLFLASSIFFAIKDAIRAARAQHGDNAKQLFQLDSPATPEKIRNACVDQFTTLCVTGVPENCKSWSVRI

| Compound | Activity (PC-12 [1]) [%] | Activity (PC-12 [2]) [%] | Activity [3] [%] | Activity (PC-12 [4]) [%] | EC50 [5] [µM] | IC50 (Liver [6]) [µM] | EC50 [7] [µM] | IC50 [8] [µM] | EC50 (PC-12 [9]) [µM] | Activity (Liver [10]) | Activity (Liver [11]) |
| --- | --- | --- | --- | --- | --- | --- | --- | --- | --- | --- | --- |
| COc1ccc([C@@H]2Oc3cc(OC)c(OC)c(OC)c3C(=O)[C@@H]2O)cc1 (racemic) | 3.4 | 0.6 | 24.9 | 2.1 |  |  |  |  |  |  |  |
| COc1cc2c(c(OC)c1OC)C(=O)[C@H](O)[C@H](c1ccccc1O)O2 (racemic) |  |  |  |  | 82.4 | 26.7 | 164 |  |  |  |  |
| COc1cc([C@@H]2Oc3cc(OC)c(OC)c(OC)c3C(=O)[C@@H]2O)cc(OC)c1O (racemic) |  |  |  |  | 54.1 | 10.4 | 55.5 |  |  |  |  |
| COc1cc2c(c(OC)c1OC)C(=O)[C@H](O)[C@@H](c1ccc(O)c(O)c1)O2 (racemic) | 56.1 | 40.5 | 58.9 | 74.5 | 7.3 | 10.4 | 100 | 96.7 | 33.1 |  |  |
| COc1cc([C@@H]2Oc3cc(OC)c(OC)c(OC)c3C(=O)[C@@H]2O)cc(OC)c1OC (racemic) | 9.2 | 2.1 | 28.9 | 15.1 |  | 19.6 |  |  |  |  |  |
| COc1ccc([C@H]2Oc3cc(OC)c(O)c(OC)c3C(=O)[C@@H]2O)cc1 (racemic) | 37.2 | 19.5 | 21.1 | 53.6 | 94.9 | 11.9 |  |  | 82.4 |  |  |
| COc1cc2c(c(OC)c1O)C(=O)[C@H](O)[C@H](c1ccc3c(c1)OCO3)O2 (racemic) | 0.3 | 0.1 | 12.5 | 0.5 | 18.4 | 6.4 | 93.6 |  |  |  |  |
| COc1ccc([C@@H]2Oc3cc(OC)c(O)c(OC)c3C(=O)[C@@H]2O)cc1OC (racemic) | 19.8 | 2.9 | 74.3 | 22 | 35.9 |  | 50 | 16 |  |  |  |
| COc1cc2c(c(OC)c1OC)C(=O)[C@H](O)[C@@H](c1ccc(O)cc1)O2 (racemic) | 5.1 | -1.4 | 0.2 | 17.1 |  |  |  |  |  |  |  |
| COc1cc2c(c(OC)c1OC)C(=O)[C@H](O)[C@H](c1ccc3c(c1)OCO3)O2 (racemic) | 5.4 | 1.4 | 0.8 | 4.5 |  |  | 80.3 |  |  |  |  |
| COc1ccc([C@@H]2Oc3cc(OC)c(OC)c(OC)c3C(=O)[C@@H]2O)cc1OC (racemic) | 1.9 | -2.5 | 46.6 | 2.4 |  | 28.6 |  |  |  |  |  |
| COc1ccc([C@H]2Oc3cc(OC)c(OC)c(OC)c3C(=O)[C@@H]2O)cc1O (racemic) |  |  |  |  | 124 |  | 112 |  |  |  |  |
| COc1cc2c(c(OC)c1O)C(=O)[C@H](O)[C@@H](c1ccc(O)cc1)O2 (racemic) | 13.4 | -3.8 | 19.8 | 19.1 | 35.3 |  |  |  |  |  |  |
| COc1cc([C@@H]2Oc3cc(OC)c(O)c(OC)c3C(=O)[C@@H]2O)ccc1O (racemic) | 0.5 | -0.2 | 15.4 | 1.6 | 42.8 | 1.9 | 97.2 |  |  |  |  |
| COc1cc([C@H]2Oc3cc(OC)c(OC)c(OC)c3C(=O)[C@@H]2O)ccc1O (racemic) |  |  |  |  | 27.8 | 5.5 | 97.1 |  |  | inactive | Active |
| O=C1O[C@H]([C@@H](O)CO)C(O)=C1O [ASCORBIC ACID] |  |  |  |  | 154 |  | 256 |  |  |  |  |
| O=c1c(O)c(-c2ccc(O)c(O)c2)oc2cc(O)cc(O)c12 [QUERCETIN] | 42.6 | 28.9 |  | 61.7 | 5.5 | 6 | 40.6 |  | 68.3 |  |  |
